Assay results published in ChEMBL document CHEMBL4270658, “Synthesis, in vitro and in vivo biological evaluation, COX-1/2 inhibition and molecular docking study of indole-N-acylhydrazone derivatives” (Bioorg Med Chem, 2018).
Calls of active or inactive are those of the source. The calls are words filed in the database; no cut-off is given here.

Assays:
Splenocyte [1] = test: Immunomodulatory activity in BALB/c mouse splenocytes assessed as inhibition of concanavalin A-induced lymphocyte proliferation by measuring [methyl-3H]-thymidine uptake at 50 uM after 48 hrs; format: functional
Method in brief: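 BALB/c splenocytes (5×10⁶ cells/well) in DMEM, triplicate, with concanavalin A (2 μg mL⁻¹) ± compound 48 h at 37 °C, 5% CO₂, then 1 μCi [methyl-³H]thymidine for 12 h; inhibition from thymidine uptake relative to control; dexamethasone positive control.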

[2] = Cytotoxicity against mouse J774 macrophages after 72 hrs by Alamar Blue assay; format: cell-based
[3] = Selectivity index, ratio of IC50 for ovine COX-1 to IC50 for recombinant N-terminal His6-tagged human COX-2
Method in brief: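 COX-1 or COX-2 in 100 mM Tris-HCl pH 8.0 with hematin, compound (in DMSO, 1.5–100 μM) preincubated 5 min at room temperature; started with arachidonic acid plus TMPD, absorbance at 610 nm after 1 h; triplicate; IC50 calculated, selectivity index from COX-1 and COX-2 IC50s.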

Mus musculus [4] = test: Acute toxicity in Swiss mouse assessed as effect on blood cell levels at 2000 mg/kg, po (reference value: 13.0 +/- 0.9 10^6/mm3); format: organism-based; conditions: in vivo
Mus musculus [5] = test: Antiinflammatory activity in carrageenan-induced Swiss mouse assessed as inhibition of paw edema at 30 mg/kg, po pretreated for 1 hr followed by carrageenan challenge measured after 5 hrs by plethysmometric method; format: functional
Splenocyte [6] = test: Antiinflammatory activity in BALB/c mouse splenocytes assessed as inhibition of IFNgamma level at 11 uM after 24 to 48 hrs by cytometric bead array method; format: functional, cell-based
Method in brief: (§1)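 Splenocytes from female BALB/c mice (6–8 weeks) isolated on Ficoll-Paque (1.076 g/mL), viability >98% by trypan blue; cultured with 11 μM compound for 24 and 48 h. Supernatant cytokines measured by cytometric bead array on flow cytometer; two independent experiments in triplicate.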

Mus musculus [7] = test: Antiinflammatory activity in carrageenan-induced Swiss mouse assessed as inhibition of paw edema at 60 mg/kg, po pretreated for 1 hr followed by carrageenan challenge measured after 1 hr by plethysmometric method; format: functional
Splenocyte [8] = test: Antiinflammatory activity in BALB/c mouse splenocytes assessed as decrease of IL-6 level at 11 uM after 24 hrs by cytometric bead array method; format: functional, cell-based; method in brief: as §1
Mus musculus [9] = test: Acute toxicity in Swiss mouse assessed as effect on mean corpuscular hemoglobin concentration level at 2000 mg/kg, po (reference value: 19.5 +/- 0.94%); format: organism-based; conditions: in vivo
Mus musculus [10] = test: Acute toxicity in Swiss mouse assessed as effect on mean corpuscular hemoglobin level at 2000 mg/kg, po (reference value: 11.16 +/- 0.53 pg); format: organism-based; conditions: in vivo
Mus musculus [11] = test: Acute toxicity in Swiss mouse assessed as occurence of irritability at 2000 mg/kg, po after 1 hr; format: organism-based; conditions: in vivo
Method in brief: (§2)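 Fixed-dose stepwise procedure following OECD acute oral toxicity guidelines; groups of 3 Swiss Mus musculus mice (20–35 g) dosed orally at 2000 mg kg⁻¹ and observed for clinical signs of pain, suffering and impending death. Test run in duplicate. Animals kept at 22 ± 3 °C, 12 h light/dark, free food and water.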

[12] = target: T1, Prostaglandin G/H synthase 2 (Homo sapiens, UniProt P35354); test: Inhibition of recombinant N-terminal His6-tagged human COX-2 expressed in Baculovirus infected Sf21 cells using arachidonic acid as substrate preincubated for 5 mins followed by substrate addition measured after 1 hr; format: cell-based
T1 sequence (P35354 whole entry): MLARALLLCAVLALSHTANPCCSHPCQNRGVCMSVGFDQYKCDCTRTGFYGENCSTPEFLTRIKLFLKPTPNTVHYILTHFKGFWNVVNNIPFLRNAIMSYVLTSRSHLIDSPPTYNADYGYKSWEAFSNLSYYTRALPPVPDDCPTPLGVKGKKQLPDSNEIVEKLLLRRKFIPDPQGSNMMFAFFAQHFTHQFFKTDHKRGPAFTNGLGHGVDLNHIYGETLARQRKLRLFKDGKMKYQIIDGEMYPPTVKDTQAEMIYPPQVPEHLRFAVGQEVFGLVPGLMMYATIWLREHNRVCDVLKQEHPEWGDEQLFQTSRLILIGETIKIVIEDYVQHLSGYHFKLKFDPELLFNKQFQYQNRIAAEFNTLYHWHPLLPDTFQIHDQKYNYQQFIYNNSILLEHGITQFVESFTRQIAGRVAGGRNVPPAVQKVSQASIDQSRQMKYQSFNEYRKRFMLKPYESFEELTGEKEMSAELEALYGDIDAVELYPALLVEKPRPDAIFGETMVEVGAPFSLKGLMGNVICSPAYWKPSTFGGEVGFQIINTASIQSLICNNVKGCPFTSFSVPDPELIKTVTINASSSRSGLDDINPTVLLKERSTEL

Splenocyte [13] = test: Antiinflammatory activity in BALB/c mouse splenocytes assessed as increase of IL-10 level at 11 uM after 24 to 48 hrs by cytometric bead array method; format: functional, cell-based; method in brief: as §1
Splenocyte [14] = test: Antiinflammatory activity in BALB/c mouse splenocytes assessed as inhibition of IFNgamma-induced nitric oxide production at 11 uM after 24 to 48 hrs by Griess method; format: functional, cell-based
Mus musculus [15] = test: Acute toxicity in Swiss mouse assessed as effect on leukocyte level at 2000 mg/kg, po (reference value: 10.8 +/- 6.25 10^3/mm3); format: organism-based; conditions: in vivo
Mus musculus [16] = test: Acute toxicity in Swiss mouse assessed as effect on mean corpuscular volume at 2000 mg/kg, po (reference value: 57.3 +/- 3.01 […]); format: organism-based; conditions: in vivo
Mus musculus [17] = test: Acute toxicity in Swiss mouse assessed as mortality at 2000 mg/kg, po; format: organism-based; conditions: in vivo; method in brief: as §2
Mus musculus [18] = test: Antiinflammatory activity in carrageenan-induced Swiss mouse assessed as inhibition of paw edema at 15 mg/kg, po pretreated for 1 hr followed by carrageenan challenge measured after 6 hrs by plethysmometric method; format: functional
Mus musculus [19] = test: Antiinflammatory activity in carrageenan-induced Swiss mouse assessed as inhibition of paw edema at 60 mg/kg, po pretreated for 1 hr followed by carrageenan challenge measured after 6 hrs by plethysmometric method; format: functional
Mus musculus [20] = test: Acute toxicity in Swiss mouse assessed as occurence of ptosis at 2000 mg/kg, po after 1 hr; format: organism-based; conditions: in vivo; method in brief: as §2
Mus musculus [21] = test: Antiinflammatory activity in carrageenan-induced Swiss mouse assessed as inhibition of paw edema at 30 mg/kg, po pretreated for 1 hr followed by carrageenan challenge measured after 1 hr by plethysmometric method; format: functional
Splenocyte [22] = test: Antiinflammatory activity in BALB/c mouse splenocytes assessed as inhibition of IL-2 level at 11 uM after 24 to 48 hrs by cytometric bead array method; format: functional, cell-based; method in brief: as §1
Splenocyte [23] = test: Antiinflammatory activity in BALB/c mouse splenocytes assessed as inhibition of TNFalpha level at 11 uM after 24 to 48 hrs by cytometric bead array method; format: functional, cell-based; method in brief: as §1
[24] = target: T2, Prostaglandin G/H synthase 1 (Ovis aries, UniProt P05979); test: Inhibition of ovine COX-1 using arachidonic acid as substrate preincubated for 5 mins followed by substrate addition measured after 1 hr
T2 sequence (P05979 whole entry): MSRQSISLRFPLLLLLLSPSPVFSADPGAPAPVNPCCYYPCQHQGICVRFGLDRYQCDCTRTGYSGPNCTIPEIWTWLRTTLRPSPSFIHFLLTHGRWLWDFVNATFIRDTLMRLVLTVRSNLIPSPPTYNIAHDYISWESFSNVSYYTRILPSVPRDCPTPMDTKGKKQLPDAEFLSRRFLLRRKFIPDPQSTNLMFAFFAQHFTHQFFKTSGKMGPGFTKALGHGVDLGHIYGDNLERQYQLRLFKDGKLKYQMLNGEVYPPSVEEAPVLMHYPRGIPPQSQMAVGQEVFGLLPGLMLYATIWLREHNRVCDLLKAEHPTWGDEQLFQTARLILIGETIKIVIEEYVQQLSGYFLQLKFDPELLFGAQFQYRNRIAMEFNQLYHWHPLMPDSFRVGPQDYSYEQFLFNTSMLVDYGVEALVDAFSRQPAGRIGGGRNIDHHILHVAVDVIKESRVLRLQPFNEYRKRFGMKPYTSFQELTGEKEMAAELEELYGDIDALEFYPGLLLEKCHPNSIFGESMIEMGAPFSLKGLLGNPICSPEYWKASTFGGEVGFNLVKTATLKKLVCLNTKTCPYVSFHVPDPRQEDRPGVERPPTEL

Splenocyte [25] = test: Antiinflammatory activity in BALB/c mouse splenocytes assessed as increase of IL-4 level at 11 uM after 24 to 48 hrs by cytometric bead array method; format: functional, cell-based; method in brief: as §1
Mus musculus [26] = test: Acute toxicity in Swiss mouse assessed as effect on hemoglobin levels at 2000 mg/kg, po (reference value: 14.5 +/- 0.6 g/dl); format: organism-based; conditions: in vivo
Mus musculus [27] = test: Acute toxicity in Swiss mouse assessed as effect on hematocrit levels at 2000 mg/kg, po (reference value: 74.7 +/- 6.05%); format: organism-based; conditions: in vivo
Mus musculus [28] = test: Antiinflammatory activity in carrageenan-induced Swiss mouse assessed as paw volume at 60 mg/kg, po pretreated for 1 hr followed by carrageenan challenge measured after 1 hr by plethysmometric method (reference value: 59.39 +/- 10.59 […]); format: functional
Mus musculus [29] = test: Antiinflammatory activity in carrageenan-induced Swiss mouse assessed as inhibition of paw edema at 30 mg/kg, po pretreated for 1 hr followed by carrageenan challenge measured after 6 hrs by plethysmometric method; format: functional
Mus musculus [30] = test: Antiinflammatory activity in carrageenan-induced Swiss mouse assessed as inhibition of paw edema at 10 mg/kg, po pretreated for 1 hr followed by carrageenan challenge measured after 6 hrs by plethysmometric method; format: functional
Mus musculus [31] = test: Antiinflammatory activity in carrageenan-induced Swiss mouse assessed as inhibition of paw edema at 10 mg/kg, po pretreated for 1 hr followed by carrageenan challenge measured after 2 hrs by plethysmometric method; format: functional

Cc1ccc2[nH]cc(/C=N/NC(=O)CC#N)c2c1
inhibition at 50 µM (Splenocyte [1]): 15.4%
CC50 at 72 h [2]: 200 µM

N#CCC(=O)N/N=C/c1c[nH]c2cccc([N+](=O)[O-])c12
inhibition at 50 µM (Splenocyte [1]): 31%
CC50 at 72 h [2]: 66 µM

N#CCC(=O)N/N=C/c1c[nH]c2ccccc12
Ratio IC50 [3]: 1.51
Activity (Mus musculus [4]): 8.1 ×10⁶ /mm3
inhibition in vivo at 30 mg/kg (Mus musculus [5]): 100%
inhibition (Splenocyte [6]): Active
inhibition in vivo at 60 mg/kg (Mus musculus [7]): 74.3%
Activity (Splenocyte [8]): inactive
Activity (Mus musculus [9]): 33.8%
Activity (Mus musculus [10]): 17.05 pg
Activity (Mus musculus [11]): Non-Toxic
IC50 [12]: 1.02 µM
Activity (Splenocyte [13]): Active
inhibition (Splenocyte [14]): Active
Activity (Mus musculus [15]): 3.6 ×10³ /mm3
Activity (Mus musculus [16]): 51.5 fL
Activity (Mus musculus [17]): Non-Toxic
inhibition in vivo at 15 mg/kg (Mus musculus [18]): 67%
inhibition in vivo at 60 mg/kg (Mus musculus [19]): 92.5%
Activity (Mus musculus [20]): Non-Toxic
inhibition at 50 µM (Splenocyte [1]): 50.7%
inhibition in vivo at 30 mg/kg (Mus musculus [21]): 88.9%
inhibition (Splenocyte [22]): Active
inhibition (Splenocyte [23]): inactive
IC50 [24]: 1.54 µM
Activity (Splenocyte [25]): Active
Activity (Mus musculus [26]): 13.6 g/dL
Activity (Mus musculus [27]): 42.5%
CC50 at 72 h [2]: 150 µM

N#CCC(=O)N/N=C/c1c[nH]c2ccc(C#N)cc12
inhibition at 50 µM (Splenocyte [1]): 25.7%
CC50 at 72 h [2]: 69.4 µM

N#CCC(=O)N/N=C/c1c[nH]c2ccc(Br)cc12
Ratio IC50 [3]: 0.72
Activity (Mus musculus [4]): 8.4 ×10⁶ /mm3
Activity (Mus musculus [9]): 32.9%
Activity (Mus musculus [10]): 16.8 pg
Activity (Mus musculus [11]): Non-Toxic
IC50 [12]: 0.25 µM
Activity (Mus musculus [15]): 5.9 ×10³ /mm3
Activity (Mus musculus [16]): 53.6 fL
Activity (Mus musculus [17]): Non-Toxic
inhibition in vivo at 60 mg/kg (Mus musculus [19]): 66.3%
Activity (Mus musculus [20]): Non-Toxic
inhibition at 50 µM (Splenocyte [1]): 62.7%
Activity (Mus musculus [28]): 48.33 mL
IC50 [24]: 0.18 µM
Activity (Mus musculus [26]): 14.1 g/dL
inhibition in vivo at 30 mg/kg (Mus musculus [29]): 61.8%
Activity (Mus musculus [27]): 57.6%
CC50 at 72 h [2]: 144 µM

COc1ccc2[nH]cc(/C=N/NC(=O)CC#N)c2c1
inhibition at 50 µM (Splenocyte [1]): 43.7%
CC50 at 72 h [2]: 101 µM

N#CCC(=O)N/N=C/c1c[nH]c2ncccc12
inhibition at 50 µM (Splenocyte [1]): 52.4%
CC50 at 72 h [2]: 107 µM

N#CCC(=O)N/N=C/c1c[nH]c2c1ccc1ccccc12
inhibition at 50 µM (Splenocyte [1]): 1.2%
CC50 at 72 h [2]: 78.5 µM

Cc1cccc2c(/C=N/NC(=O)CC#N)c[nH]c12
inhibition at 50 µM (Splenocyte [1]): 52.2%
CC50 at 72 h [2]: 146 µM

COc1ccc2c(c1)c(CC(=O)O)c(C)n2C(=O)c1ccc(Cl)cc1 [INDOMETHACIN]
inhibition in vivo at 10 mg/kg (Mus musculus [30]): 84.1%
inhibition in vivo at 10 mg/kg (Mus musculus [31]): 72.4%

N#CCC(=O)N/N=C/c1c[nH]c2ccc(Cl)cc12
inhibition at 50 µM (Splenocyte [1]): 1.8%
CC50 at 72 h [2]: 76.9 µM

C[C@@H]1C[C@H]2[C@@H]3CCC4=CC(=O)C=C[C@]4(C)[C@@]3(F)[C@@H](O)C[C@]2(C)[C@@]1(O)C(=O)CO [DEXAMETHASONE]
inhibition at 50 µM (Splenocyte [1]): 74.6%
